Source: ChEMBL document CHEMBL3045357, “DNA adducts as biomarkers for oxidative and genotoxic stress from pesticides in crop plants” (J Agric Food Chem, 2008)

Assays:
Assay type in all cases: organism-based
Conditions in all cases: in vivo, other, 336 h
Glycine max [1] = test: Genotoxicity in Glycine max (soybean) exposed to compound through spray 4 times over 2 weeks assessed as relative adduct level A3 measured per 10^9 nucleotides using HX-dG internal standard using [32P]labeling based autoradiography relative to untreated control
Outline: (§1)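 Plants (2–6 weeks grown), groups of 2–4, sprayed 4 times over 2 weeks with formulations diluted per label (chlorothalonil 1:256, carbaryl 1:64 in water); controls water-sprayed. DNA from 1 g leaf via DNeasy Maxi kit. 10 µg DNA digested with micrococcal nuclease/spleen phosphodiesterase (4 h, 37 °C), NP1-enriched (45 min, 37 °C), labelled with [γ-32P]ATP/T4 kinase (45 min, 37 °C).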

Glycine max [2] = test: Genotoxicity in Glycine max (soybean) exposed to compound through spray 4 times over 2 weeks assessed as relative adduct level A3 measured per 10^9 nucleotides using [32P]labeling based autoradiography relative to untreated control; outline: as §1
Glycine max [3] = test: Genotoxicity in Glycine max (soybean) exposed to compound through spray 4 times over 2 weeks assessed as relative adduct level A2 measured per 10^9 nucleotides using [32P]labeling based autoradiography relative to untreated control; outline: as §1
Glycine max [4] = test: Genotoxicity in Glycine max (soybean) exposed to compound through spray 4 times over 2 weeks assessed as relative adduct level A1 measured per 10^9 nucleotides using [32P]labeling based autoradiography relative to untreated control; outline: as §1
Glycine max [5] = test: Genotoxicity in Glycine max (soybean) exposed to compound through spray 4 times over 2 weeks assessed as HNE-dG adducts using [32P]labeling based autoradiography (reference value: 34 cpm); outline: as §1
Glycine max [6] = test: Genotoxicity in Glycine max (soybean) exposed to compound through spray 4 times over 2 weeks assessed as relative adduct level A2 measured per 10^9 nucleotides using HX-dG internal standard using [32P]labeling based autoradiography relative to untreated control; outline: as §1
Glycine max [7] = test: Genotoxicity in Glycine max (soybean) exposed to compound through spray 4 times over 2 weeks assessed as relative adduct level A1 measured per 10^9 nucleotides using HX-dG internal standard using [32P]labeling based autoradiography relative to untreated control; outline: as §1
Glycine max [8] = test: Genotoxicity in Glycine max (soybean) exposed to compound through spray 4 times over 2 weeks assessed as HX-dG adducts using [32P]labeling based autoradiography; outline: as §1
Glycine max [9] = test: Genotoxicity in Glycine max (soybean) exposed to compound through spray 4 times over 2 weeks assessed as HNE-dG adducts measured per 10^9 nucleotides using [32P]labeling based autoradiography (reference value: 2 no unit); outline: as §1
Glycine max [10] = test: Genotoxicity in Glycine max (soybean) exposed to compound through spray 4 times over 2 weeks assessed as HX-dG adducts measured per 10^9 nucleotides using [32P]labeling based autoradiography; outline: as §1
Glycine max [11] = test: Genotoxicity in Glycine max (soybean) exposed to compound through spray 4 times over 2 weeks assessed as relative adduct level A5 measured per 10^9 nucleotides using HX-dG internal standard using [32P]labeling based autoradiography relative to untreated control; outline: as §1
Glycine max [12] = test: Genotoxicity in Glycine max (soybean) exposed to compound through spray 4 times over 2 weeks assessed as relative adduct level A4 measured per 10^9 nucleotides using HX-dG internal standard using [32P]labeling based autoradiography relative to untreated control; outline: as §1
Glycine max [13] = test: Genotoxicity in Glycine max (soybean) exposed to compound through spray 4 times over 2 weeks assessed as relative adduct level A5 measured per 10^9 nucleotides using [32P]labeling based autoradiography relative to untreated control; outline: as §1
Glycine max [14] = test: Genotoxicity in Glycine max (soybean) exposed to compound through spray 4 times over 2 weeks assessed as relative adduct level A4 measured per 10^9 nucleotides using [32P]labeling based autoradiography relative to untreated control; outline: as §1

| Structure (SMILES) | Activity (Glycine max [1]) [cpm] | Activity (Glycine max [2]) | Activity (Glycine max [3]) | Activity (Glycine max [4]) | Activity (Glycine max [5]) [cpm] | Activity (Glycine max [6]) [cpm] | Activity (Glycine max [7]) [cpm] | Activity (Glycine max [8]) [cpm] | Activity (Glycine max [9]) | Activity (Glycine max [10]) | Activity (Glycine max [11]) [cpm] | Activity (Glycine max [12]) [cpm] | Activity (Glycine max [13]) | Activity (Glycine max [14]) |
| --- | --- | --- | --- | --- | --- | --- | --- | --- | --- | --- | --- | --- | --- | --- |
| CC(C)[C@H](C(=O)O[C@H](C#N)c1cccc(Oc2ccccc2)c1)c1ccc(Cl)cc1 | 7857 | 154 | 49 | 26 | 3062 | 2477 | 1344 | 8264 | 60 | 215 |  |  |  |  |
| CNC(=O)Oc1cccc2ccccc12 [CARBARIL] | 809 | 16 | 11 | 11 | 2956 | 571 | 569 | 6310 | 58 | 164 | 2767 | 773 | 54 | 15 |
